Where a name gives a salt, the structure may show the parent alone.
What was measured:
[1] = tested on: Trypanosoma brucei brucei; test: Trypanocidal activity against Trypanosoma brucei brucei by Alamar Blue assay; format: functional, organism-based
[2] = tested on: Plasmodium falciparum; test: Antimalarial activity against asexual stage of Plasmodium falciparum 3D7 after 72 hrs by image-based HTS assay; format: functional, organism-based; conditions: 3D7, 72 h
[3] = tested on: Plasmodium falciparum; test: Antimalarial activity against late (4 to 5) gametocytic stage of Plasmodium falciparum at 120 uM after 72 hrs by image-based HTS assay relative to control; format: functional
[4] = tested on: Plasmodium falciparum; test: Antimalarial activity against early (1 to 3) gametocytic stage of Plasmodium falciparum at 120 uM after 72 hrs by image-based HTS assay relative to control; format: functional
[5] = tested on: Trypanosoma brucei brucei; test: Antitrypanosomal activity against bloodstream form of Trypanosoma brucei brucei 427 after 3 days by Alamar Blue assay; format: functional, organism-based; conditions: Trypanosoma brucei, 427, 72 h
[6] = tested on: Plasmodium falciparum; test: Antimalarial activity against late (4 to 5) gametocytic stage of Plasmodium falciparum after 72 hrs by image-based HTS assay; format: functional, organism-based
In short: (§1)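 P. falciparum early (I–III) or late (IV–V) gametocytes from the authors' large-scale synchronized culture. Exposed to compound in dose response for 72 h. Activity read in an image-based assay. IC50 from duplicate or triplicate points, n ≥ 2, reported as mean ± SD.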

[7] = tested on: Plasmodium falciparum; test: Antimalarial activity against early (1 to 3) gametocytic stage of Plasmodium falciparum after 72 hrs by image-based HTS assay; format: functional, organism-based; in short: as §1
[8] = tested on: Trypanosoma cruzi; test: Antitrypanosomal activity against amastigote stage of Trypanosoma cruzi infected in mouse NIH/3T3 cells after 48 hrs by Hoechst staining assay; format: functional, organism-based; conditions: NIH3T3, 48 h
[9] = Selectivity ratio of cytotoxic activity against mouse NIH/3T3 cells to antitrypanosomal activity against amastigote stage of Trypanosoma cruzi
[10] = tested on: Plasmodium falciparum; test: Antimalarial activity against late (4 to 5) gametocytic stage of Plasmodium falciparum at 100 uM after 72 hrs by image-based HTS assay relative to control; format: functional
In short: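 Image-based assay on late-stage (IV–V) P. falciparum gametocytes taken from large-scale production of pure synchronized gametocytes. Compound exposure was 72 h in dose response, with duplicate or triplicate points per concentration and n ≥ 2 independent runs.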

CC(=O)O[C@H]1C(=O)[C@@]2(C)[C@H]([C@H](OC(=O)c3ccccc3)[C@]3(O)C[C@H](OC(=O)[C@H](O)[C@@H](NC(=O)c4ccccc4)c4ccccc4)C(C)=C1C3(C)C)[C@]1(OC(C)=O)CO[C@@H]1C[C@@H]2O [PACLITAXEL]
IC50 [1]: 1000 nM

CCc1nc(N)nc(N)c1-c1ccc(Cl)cc1 [PYRIMETHAMINE]
IC50 [2]: 14 nM
inhibition at 120 µM [3]: 100%
inhibition at 120 µM [4]: 40%

CC[C@]1(O)C[C@@H]2CN(CCc3c([nH]c4ccccc34)[C@@](C(=O)OC)(c3cc4c(cc3OC)N(C)[C@H]3[C@@](O)(C(=O)OC)[C@H](OC(C)=O)[C@]5(CC)C=CCN6CC[C@]43[C@@H]65)C2)C1 [VINBLASTINE]
IC50 [5]: 94 nM

CCN(CC)Cc1cc(Nc2ccnc3cc(Cl)ccc23)ccc1O
IC50 [2]: 28 nM
IC50 [6]: 4490 nM
IC50 [7]: 159 nM

C[C@@H](c1ncncc1F)[C@](O)(Cn1cncn1)c1ccc(F)cc1F [VORICONAZOLE]
IC50 [8]: 96.5 nM
selectivity ratio ([9]; NIH/3T3 cells): 212

COc1ccc(C[C@H](N)C(=O)N[C@H]2[C@@H](O)[C@H](n3cnc4c(N(C)C)ncnc43)O[C@@H]2CO)cc1 [PUROMYCIN]
IC50 [2]: 64 nM
IC50 [6]: 46 nM
IC50 [7]: 137 nM

COc1cc(NC(C)CCCN)c2ncccc2c1 (stereo unspecified) [PRIMAQUINE]
IC50 [2]: 6090 nM
inhibition at 120 µM [3]: 40%
IC50 [7]: 5860 nM

CC[C@H](C)[C@H](NC(=O)[C@H]([C@@H](C)CC)N(C)C(C)=O)C(=O)N[C@H](C(=O)N[C@@H](CC(C)C)C(=O)[C@@]1(C)CO1)[C@@H](C)O [EPOXOMYCIN]
IC50 [2]: 2.2 nM
IC50 [6]: 0.7 nM

C[C@H]1[C@H](OC(=O)CCC(=O)O)O[C@@H]2O[C@@]3(C)CC[C@H]4[C@H](C)CC[C@@H]1[C@@]24OO3 [ARTESUNATE]
IC50 [6]: 3.43 nM

COc1cc(C)c2c(Oc3cccc(C(F)(F)F)c3)c(OC)cc(NC(C)CCCN)c2n1 (stereo unspecified) [TAFENOQUINE]
IC50 [2]: 1070 nM
IC50 [6]: 3370 nM

CC[C@H](C)C(=O)O[C@H]1CCC=C2C=C[C@H](C)[C@H](CC[C@@H]3C[C@@H](O)CC(=O)O3)[C@H]21 [MEVASTATIN]
IC50 [5]: 940 nM

CCN(CC)CCCC(C)Nc1ccnc2cc(Cl)ccc12 (stereo unspecified) [CHLOROQUINE]
inhibition at 100 µM [10]: 100%

N#C/C(=C1/SCC(c2ccccc2Cl)S1)n1ccnc1 (stereo unspecified) [LANOCONAZOLE]
IC50 [8]: 67.1 nM
selectivity ratio ([9]; NIH/3T3 cells): 306

CC(=O)N1CCN(c2ccc(OCC3COC(Cn4ccnc4)(c4ccc(Cl)cc4Cl)O3)cc2)CC1 (stereo unspecified) [KETOCONAZOLE]
IC50 [8]: 22.7 nM
selectivity ratio ([9]; NIH/3T3 cells): > 853

C/C=C/C[C@@H](C)[C@@H](O)[C@H]1C(=O)N[C@@H](CC)C(=O)N(C)CC(=O)N(C)[C@@H](CC(C)C)C(=O)N[C@@H](C(C)C)C(=O)N(C)[C@@H](CC(C)C)C(=O)N[C@@H](C)C(=O)N[C@H](C)C(=O)N(C)[C@@H](CC(C)C)C(=O)N(C)[C@@H](CC(C)C)C(=O)N(C)[C@@H](C(C)C)C(=O)N1C [CYCLOSPORINE]
IC50 [5]: 1.14 nM

Clc1ccc(COC(Cn2ccnc2)c2ccc(Cl)cc2Cl)c(Cl)c1 (stereo unspecified) [MICONAZOLE NITRATE]
IC50 [8]: 826 nM
selectivity ratio ([9]; nih/3t3): > 19.5

O=C1c2c(O)ccc(O)c2C(=O)c2c(NCCNCCO)ccc(NCCNCCO)c21 [MITOXANTRONE HYDROCHLORIDE]
IC50 [5]: 2.4 nM
IC50 [1]: 1000 nM

CO[C@@]12[C@H](COC(N)=O)C3=C(C(=O)C(C)=C(N)C3=O)N1C[C@@H]1N[C@@H]12 [MITOMYCIN]
IC50 [1]: 1000 nM

O[C@@H](c1cc(C(F)(F)F)nc2c(C(F)(F)F)cccc12)[C@H]1CCCCN1 (relative stereo) [(S,R)-MEFLOQUINE]
IC50 [2]: 200 nM
IC50 [7]: 220 nM

CC[C@]1(O)C[C@H]2CN(CCc3c([nH]c4ccccc34)[C@@](C(=O)OC)(c3cc4c(cc3OC)N(C=O)[C@H]3[C@@](O)(C(=O)OC)[C@H](OC(C)=O)[C@]5(CC)C=CCN6CC[C@]43[C@@H]65)C2)C1 [VINCRISTINE]
IC50 [5]: 30 nM

c1ccc(-c2ccc(C(c3ccccc3)n3ccnc3)cc2)cc1 (stereo unspecified) [BIFONAZOLE]
IC50 [8]: 204 nM
selectivity ratio ([9]; NIH/3T3 cells): > 91.6

COc1ccc2nc3cc(Cl)ccc3c(Nc3cc(CN4CCCC4)c(O)c(CN4CCCC4)c3)c2n1 [PYRONARIDINE]
IC50 [2]: 46 nM
IC50 [6]: 1300 nM
IC50 [7]: 131 nM

Clc1ccccc1C(c1ccccc1)(c1ccccc1)n1ccnc1 [CLOTRIMAZOLE]
IC50 [8]: 187 nM
selectivity ratio ([9]; NIH/3T3 cells): > 87.2

C[C@H]1[C@@H](O)O[C@@H]2O[C@@]3(C)CC[C@H]4[C@H](C)CC[C@@H]1[C@@]24OO3 [ARTENIMOL]
IC50 [2]: 0.7 nM

Clc1ccc(CO/N=C(\Cn2ccnc2)c2ccc(Cl)cc2Cl)c(Cl)c1 [OXICONAZOLE NITRATE]
IC50 [8]: 388 nM
selectivity ratio ([9]; nih/3t3): > 46.3
